Laboratory results as given in ChEMBL document CHEMBL3400028, “Evaluation of Aconitum diterpenoid alkaloids as antiproliferative agents” (2015).

Columns and labels:
Format in all cases: functional
A549 = assay: Antiproliferative activity against human A549 cells by sulforhodamine B assay
Procedure, shortened: (§1)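 Cells in RPMI 1640 (25 mM HEPES, 2 mM L-glutamine, 10% heat-inactivated FBS, antibiotics) at 37 °C, 5% CO2. Seeded at 3–5 × 10³/well with graded concentrations, paclitaxel as assay control, for 72 h. TCA-fixed, stained with 0.04% SRB, dye dissolved in 10 mM Tris, A515 read. GI50 is the concentration halving absorbance versus untreated cells; three or more experiments.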

DU-145 = assay: Antiproliferative activity against human DU145 cells by sulforhodamine B assay; procedure, shortened: as §1
KB = assay: Antiproliferative activity against human KB cells by sulforhodamine B assay; procedure, shortened: as §1
[1] = Antiproliferative activity against multidrug-resistant P-gp expressing human KBVIN cells by sulforhodamine B assay
Procedure, shortened: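 Vincristine-resistant KB subline kept in 100 nM vincristine, then grown 7–10 days without it before testing. RPMI 1640 with 10% FBS, 37 °C, 5% CO2. 3–5 × 10³ cells/well exposed 72 h to a concentration series, paclitaxel as assay control. SRB staining after TCA fixation, A515 read. GI50 is the 50% absorbance reduction versus untreated cells; three or more experiments.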

[2] = Selectivity ratio of GI50 for human KB cells to GI50 for multidrug-resistant P-gp expressing human KBVIN cells
Procedure, shortened: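 Ratio of GI50 in parental KB to GI50 in P-gp-overexpressing KB-VIN. […] KB-VIN cells were grown 7–10 days without vincristine before the assay.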

SMILES | GI50 (A549) | GI50 (DU-145) | GI50 (KB) | GI50 [1] | RatioGI50 [2]
CCN1C[C@]2(COC)CC[C@H](O)[C@]34C1[C@@](O)([C@@H](OC)[C@H]23)[C@@]1(O)C[C@H](OC)[C@H]2C[C@@H]4[C@@H]1[C@H]2OC [DELSOLINE] | > 20 µM | > 20 µM | > 20 µM | > 20 µM | >20
C=C1[C@H]2C[C@@H]3C4N5C[C@]6(C)CCC[C@@]47[C@@H]6[C@@]5(O)C[C@]3([C@@H]1OC(=O)c1cccnc1)[C@H]7[C@H]2OC(=O)c1cccnc1 | > 20 µM | > 20 µM | > 20 µM | > 20 µM | >20
C=C1[C@H]2C[C@H]3C4N5C[C@]6(C)CCC[C@]47[C@H]([C@H]2OC(=O)c2ccc(OC)c(OC)c2)C3(C[C@]5(O)[C@H]67)[C@@H]1O | 10 µM | 10 µM | 10 µM | 10 µM | 10
C=C1[C@H]2C[C@H]3C4N5C[C@]6(C)CCC[C@]47[C@H]([C@H]2O)C3(C[C@]5(OC(=O)/C=C/c2ccccc2)[C@H]67)[C@@H]1O | > 20 µM | > 20 µM | > 20 µM | > 20 µM | >20
C=C1[C@H]2C[C@@H]3C4N5C[C@]6(C)CCC[C@@]47[C@@H]6[C@@]5(OC(=O)c4ccc([N+](=O)[O-])cc4)C[C@]3([C@@H]1O)[C@H]7[C@H]2O | > 20 µM | > 20 µM | > 20 µM | > 20 µM | >20
CCN1C[C@]2(COC)[C@H](O)C[C@H](O)[C@]34C1[C@@](O)([C@@H](OC)[C@H]23)[C@@]1(O)C[C@H](OC)[C@H]2C[C@@H]4[C@@H]1[C@H]2OC(=O)c1ccccc1 | > 20 µM | > 20 µM | > 20 µM | > 20 µM | >20
C=C1[C@H]2C[C@@]3([C@@H]1OC(=O)c1ccccc1)[C@@H](C[C@@H]2OC(=O)c1ccccc1)[C@@]12C4[C@@H]3C[C@@H]1[C@@](C)(CC[C@@H]2OC(=O)c1ccccc1)CN4CC | > 20 µM | > 20 µM | > 20 µM | > 20 µM | >20
CCN1C[C@]2(C)CC[C@H](O)[C@@]34C5C[C@@H]6[C@@H](OC)C[C@@](O)(C5[C@H]6O)[C@@H](CC23)C14 (stereo not given in full) [KARACOLINE] | > 20 µM | > 20 µM | > 20 µM | > 20 µM | >20
CCN1C[C@]2(COC)CC[C@H](OC)[C@]34C1[C@@](O)([C@@H](OC)[C@H]23)[C@@]1(O)C[C@H](OC)[C@H]2C[C@@H]4[C@@H]1[C@H]2OC(C)=O | > 20 µM | > 20 µM | > 20 µM | > 20 µM | >20
C=C1[C@H]2C[C@@H]3C4N5C[C@]6(C)CCC[C@@]47[C@@H]6[C@@]5(OC(=O)c4ccc(OC)c(OC)c4)C[C@]3([C@@H]1OC(=O)c1ccc(OC)c(OC)c1)[C@H]7[C@H]2O | 10 µM | 10 µM | 10 µM | 10 µM | 10
COC[C@]12CN(C)C3[C@@H]4[C@H](OC)[C@H]1[C@@]3([C@@H](OC)C[C@H]2O)[C@@H]1C[C@@]2(O)[C@H](OC(=O)c3ccccc3)[C@@H]1[C@]4(OC(C)=O)[C@@H](O)[C@@H]2OC | > 20 µM | > 20 µM | > 20 µM | > 20 µM | >20
COC[C@@]12CC[C@H](OC)[C@]34C(C([C@H](OC)[C@H]13)[C@]1(OC(C)=O)[C@H]3[C@@H](OC(=O)c5ccccc5)[C@](O)(C[C@H]34)[C@@H](OC)[C@@H]1O)N(C)C2 [HYPACONITINE] | > 20 µM | > 20 µM | > 20 µM | > 20 µM | >20
C=C1[C@H]2C[C@@H]3C4N5C[C@]6(C)CCC[C@@]47[C@@H]6[C@@H]5C[C@]3([C@@H]1OC(=O)c1ccc([N+](=O)[O-])cc1)[C@H]7[C@H]2O | > 20 µM | > 20 µM | > 20 µM | > 20 µM | >20
C=C1[C@H]2C[C@@H]3C4N5C[C@]6(C)CCC[C@@]47[C@@H]6[C@@H]5C[C@]3([C@@H]1OC(C)=O)[C@H]7[C@H]2O | > 20 µM | > 20 µM | > 20 µM | > 20 µM | >20
CCN1C[C@]2(COC)CC[C@H](O)[C@]34C1[C@@](O)([C@@H](OC)[C@H]23)[C@@]1(O)C[C@H](OC)[C@H]2C[C@@H]4[C@@H]1[C@H]2OC(C)=O | > 20 µM | > 20 µM | > 20 µM | > 20 µM | >20
C=C1[C@H]2C[C@@H]3C4N5C[C@]6(C)CCC[C@@]47[C@@H]6[C@@H]5C[C@]3([C@@H]1OC(=O)c1ccccc1)[C@H]7[C@H]2O | > 20 µM | > 20 µM | > 20 µM | > 20 µM | >20
CCN1C[C@]2(COC)CC[C@H](OC)[C@]34C1C([C@H](OC)[C@H]23)[C@]1(OC(C)=O)[C@H]2[C@@H](OC(=O)c3ccccc3)[C@](O)(C[C@H]24)[C@@H](OC)[C@@H]1O [DEOXYACONITINE] | > 20 µM | > 20 µM | > 20 µM | > 20 µM | >20
CCN1C[C@]2(C)CC[C@H](OC)[C@@]34[C@@H]5C[C@H]6[C@H](OC)[C@@H]5[C@@]5(C[C@@H]6OC)OCO[C@@]5(C(=O)[C@H]23)[C@@H]14 [PACININE] | > 20 µM | > 20 µM | > 20 µM | > 20 µM | >20
CCN1C[C@@]2(COC)[C@H]3[C@@H](OC)[C@H]4C1[C@]3([C@@H](OC)C[C@H]2OC(C)=O)[C@@H]1C[C@@]2(O)[C@H](OC(=O)c3ccc(OC)cc3)[C@@H]1[C@]4(OC(C)=O)[C@@H](OC(C)=O)[C@@H]2OC | > 20 µM | > 20 µM | > 20 µM | > 20 µM | >20
CCN1C[C@]2(C)CC[C@H](OC)[C@@]34[C@@H]5C[C@H]6[C@H](OC)[C@@H]5[C@@]5(C[C@@H]6OC)OCO[C@@]5([C@@H](OC(=O)c5cccc(C(F)(F)F)c5)[C@H]23)[C@@H]14 | 10 µM | 10 µM | 10 µM | 10 µM | 10
C=C1[C@H]2C[C@@H]3C4N5C[C@]6(C)CCC[C@@]47[C@@H]6[C@@H]5C[C@]3([C@@H]1O)[C@H]7[C@H]2OC(=O)c1cccc(C(F)(F)F)c1 | > 20 µM | > 20 µM | > 20 µM | > 20 µM | >20
C=C1[C@H]2C[C@@H]3C4N5C[C@]6(C)CCC[C@@]47[C@@H]6[C@@]5(O)C[C@]3([C@@H]1OC(=O)c1cccc([N+](=O)[O-])c1)[C@H]7[C@H]2OC(=O)c1cccc([N+](=O)[O-])c1 | 5 µM | 5.2 µM | 5.6 µM | 5.6 µM | 0.99
CCN1C[C@]2(COC(=O)c3ccccc3N)CC[C@H](OC)[C@]34C1[C@@](O)([C@@H](OC)[C@H]23)[C@@]1(O)C[C@H](OC)[C@H]2C[C@@H]4[C@@H]1[C@H]2OC(C)=O | > 20 µM | > 20 µM | > 20 µM | > 20 µM | >20
C=C1[C@@H](OC(C)=O)[C@]23C[C@@H]1[C@@H](OC(C)=O)C[C@H]2[C@@]12C4C3C[C@@H]1[C@@](C)(CC[C@H]2OC(C)=O)CN4CC | > 20 µM | > 20 µM | > 20 µM | > 20 µM | >20
CO[C@H]1[C@@H]2C[C@@H]3[C@H]1[C@](O)(C[C@@H]2OC)[C@@]1(O)C2NC(=O)[C@]4(COC(=O)c5ccccc5N)CC[C@H](OC)[C@@]23[C@@H]4[C@@H]1OC | > 20 µM | > 20 µM | > 20 µM | > 20 µM | >20
C=C1[C@H]2C[C@@H]3C4N5C[C@]6(C)CCC[C@@]47[C@@H]6[C@@]5(O)C[C@]3([C@@H]1OC(=O)c1ccccc1)[C@H]7[C@H]2OC(=O)c1ccccc1 | 8.8 µM | 7.6 µM | 5.2 µM | 6.3 µM | 0.82
C=C1[C@H]2C[C@@H]3C4N5C[C@]6(C)CCC[C@@]47[C@@H]6[C@@]5(OC(=O)c4ccc(OC)cc4)C[C@]3([C@@H]1O)[C@H]7[C@H]2OC(=O)c1ccc(OC)cc1 | > 20 µM | > 20 µM | > 20 µM | > 20 µM | >20
CCN1C[C@]2(COC)[C@H](O)C[C@H](O)[C@]34C1[C@@](O)([C@@H](OC)[C@H]23)[C@@]1(O)C[C@H](OC)[C@H]2C[C@@H]4[C@@H]1[C@H]2O | > 20 µM | > 20 µM | > 20 µM | > 20 µM | >20
